Most compounds without a hit are left out; they make up all but 9.4% or so of the library.
T cruzi repl: blocks replication of Trypanosoma cruzi. T. cruzi beta-gal in NIH3T3, luminescence, 90 h. inhibition, % (no concentration beside the values). 1.4% of 300,000 active;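 active = mean inhibition across valid replicates above about 55%, limit read from the data; inconclusive = mean below that limit but half or more replicates reach it; inactive = mean below it, under half of replicates reach it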;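 note: signal also drops with host cell toxicity which is not excluded here; 0% = plate median of DMSO wells and 100% = zero luminescence signal; higher percent means less beta-gal luminescence so fewer parasites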
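System: NIH/3T3 fibroblasts plus reporter T. cruzi. Medium: DMEM plus 2% FBS. Probe or stimulus: 5000 reporter trypomastigotes per well. Compound: single 50 nL compound addition per well in DMSO. Incubation: co-culture of at least 90 h after 3 h attachment. Detection: GalScreen β-gal luminescence, detergent lysis, 60 min. Evaluation: parasite load inhibition, %.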
Lmaj promast: reduces viability of Leishmania major promastigotes | resazurin fluorescence viability | inhibition, % at 10 µM | 9% of 200,000 active; in the data active = inhibition above about 50%;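 note: promastigotes grown with compound for 44 hours at 28 °C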
Beta cell apopt: beta cell apoptosis inhibition | INS-1E cytokine-induced death, ATP luminescence, 48 h; percent of positive-control rescue, neutral wells zero | protection from apoptosis, % (concentration not given with the values) | 0.8% of 300,000 active;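 active = Every replicate reaches about 75%, or at least half do and their mean reaches it too, limit read from the data; inconclusive = At least half of replicates reach the limit but their mean does not; inactive = Under half of replicates reach the limit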;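 note: 0% = cytokine-treated negative control wells and 100% = positive control rescue; higher means more ATP so stronger rescue from cytokine killing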
Mdm2 MdmX PPI: human Mdm2/MdmX binding inhibition. inhibition, % at 8 µM. 3% of 330,000 active. SaOS-2 split-luciferase Mdm2/MdmX complementation, luminescence. O15151+Q00987. AID 485346;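 active = inhibition of at least 50% at 8 µM in the primary screen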
SKKanGAS inh: blocks kanamycin growth of S. pyogenes SKKanGAS strain. BacTiter-Glo, 6 h. inhibition, % at 7.5 µM. 1.3% of 300,000 active. AID 1662;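 active = mean replicate score, as percent of positive control median, at least 50; inconclusive = mean below 50 but one replicate at or above 50; inactive = mean and every replicate below 50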;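 note: strain carries kanamycin resistance gene driven by streptokinase promoter and grows in 40 µg/ml kanamycin; loss of luminescence reflects streptokinase promoter inhibition or plain growth inhibition; 0% = median of DMSO wells and 100% = positive control at its reference dose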
CSC inhib: blocks cancer stem cells. cancer stem cell-like cells viability, luminescence. inhibition, % at 7.5 µM. 1.1% of 300,000 active; in the data active = inhibition above about 75%; inconclusive = no clear call, values can overlap the other calls; tested in HMLE shEcad cells
Mdm2-MdmX conf: human Mdm2/MdmX binding inhibition, confirmed; shares compounds with Mdm2 MdmX PPI; luminescent assay; inhibition, % at 8 µM; 55% of 10,000 active; in the data active = inhibition above about 40%
Full FLuc ctr: inhibits full-length luciferase, flagging false Mdm2/MdmX hits. inhibition, % at 8 µM. SaOS-2 full-length luciferase counterscreen, luminescence. 77% of 6,200 active. shares compounds with Mdm2 MdmX PPI;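 active = mean inhibition at 8 µM reaching about 37%, which flags the compound as non-specific, limit read from the data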;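 note: p53-null SaOS-2 cells with luciferase driven by a doxycycline-inducible promoter; compound on cells about two nights before reading with doxycycline added after day one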
Starred values were filed as active, the others as inactive; ? = inconclusive; / = no result shown.

SMILES | T cruzi repl | Lmaj promast | Beta cell apopt | Mdm2 MdmX PPI | SKKanGAS inh | CSC inhib | Mdm2-MdmX conf | Full FLuc ctr
CN1CCN(C2=Cc3cc(Cl)ccc3Sc3cc(F)ccc32)CC1 | 38 | 100* | / | 51* | 90* | 113* | 17 | /
COc1ccc(N(C)C(=O)c2cc3c(s2)-c2ccc(Cl)cc2S(=O)(=O)C3)c(OC)c1 | 7 | / | 18 | 56* | 11 | 1 | 19 | /
COc1ccc(/C=C/C(=O)O)cc1S(=O)(=O)N1CCCC1 | -11 | / | -3 | 0 | -2 | -1 | / | /
CC(=O)c1c(-c2ccccc2)[nH]c2ccccc12 | 6 | / | 20 | 52* | -1 | 32 | 33 | /
Nc1c(C(=O)Nc2ccccc2)c2nc3ccccc3nc2n1CCCN1CCOCC1 | 27 | / | 2 | 67* | 15 | 98* | 29 | /
NC(=O)CC(NC(=O)Cc1cccc2ccccc12)c1ccc(NC2CCN(Cc3ccccc3)CC2)c([N+](=O)[O-])c1 (centres undefined) | 12 | / | / | 55* | 5 | 4 | 14 | /
COc1ccc(C)cc1NC(=O)c1nnn(Cc2cc(C)ccc2C)c1N | 2 | 4 | -13 | 26 | -11 | 42 | / | /
COc1cc(OC)cc(C(=O)NCC(=O)OCc2nc3ccccc3s2)c1 | -6 | 0 | 0 | -117 | 2 | -8 | / | /
Cn1c(=O)oc2cc(S(=O)(=O)N3CCc4ccccc43)ccc21 | -3 | / | -1 | 12 | -4 | 11 | / | /
Clc1ccc(OCCCNCc2ccccc2)c(Br)c1 | 37 | 91* | 17 | 65* | 2 | -2 | 24 | /
COC(=O)c1cn(C(=O)c2ccc(C)cc2C)c2ccccc12 | -30 | 15 | 28 | 61* | ? | 62 | 53* | 56*
Cn1cc([N+](=O)[O-])c(C(=O)Nc2ccc(Br)cn2)n1 | -31 | 19 | -13 | 56* | 2 | 40 | 44* | 90*
COc1cccc(-c2cc(=O)c3cc(NC(=O)c4ccccc4)ccc3[nH]2)c1 | -26 | -3 | 17 | 59* | 7 | 61 | 58* | 42*
Cn1nnnc1Sc1ncnc2scc(-c3cccc4ccccc34)c12 | / | / | -2 | 97* | / | / | 55* | 22
O=C(O)CCSc1nc2ccccc2s1 | -10 | -4 | 0 | 3 | -11 | -2 | / | /
O=C(Nc1ccc(F)cc1)Nc1nnc(COc2ccccc2F)s1 | 8 | -4 | 21 | 91* | -9 | 61 | 82* | 44*
O=C(C[C@H]1C[C@H](C(=O)N2CCCCC2)[C@@]2(CCc3ccccc3)c3[nH]c4ccc(Cl)cc4c3CCN2C1=O)NCCC1=CCCCC1 | / | / | / | 77* | / | / | 25 | /
CCCOP(=O)(OCCC)C(Nc1cccc(C(F)(F)F)c1)c1ccc(C)cc1 (centres undefined) | 21 | 5 | 7 | 31 | 21 | 28 | / | /
Cn1c(=O)c(C(=O)COC(=O)c2cc(C(F)(F)F)nc3c(C(F)(F)F)cccc23)c(N)n(CC2CC2)c1=O | -1 | 4 | -6 | 77* | 33 | -11 | 3 | /
CCCN(C(=O)CSc1nnc2ccccn12)C1CCS(=O)(=O)C1 (centres undefined) | / | / | 0 | -18 | / | -14 | / | /
COc1cc(NC(=O)c2cc(OC)c(OC)c(OC)c2)ccc1NC(=O)c1cccs1 | 15 | / | 7 | 23 | 6 | -2 | / | /
CCN(CC)CCOc1ccc(/C(=C(/Cl)c2ccccc2)c2ccccc2)cc1 | 40 | 100* | 33 | 69* | 10 | 101* | 32 | 76*
O=Cc1cc2ccccc2nc1SCc1ccc(Cl)cc1 | -5 | 97* | 25 | 81* | 51* | 88* | 59* | 84*
N/C(=N\OC(=O)N1CCOCC1)c1ccc(Cl)cc1 | 29 | 12 | -1 | 92* | -7 | -2 | 61* | 148*
COCCn1c(SCC(=O)Nc2cccc(F)c2)nc2c([nH]c3ccccc32)c1=O | -22 | / | 23 | 88* | -2 | 3 | 66* | 47*
SMILES | T cruzi repl | Lmaj promast | Beta cell apopt | Mdm2 MdmX PPI | SKKanGAS inh | CSC inhib | Mdm2-MdmX conf | Full FLuc ctr
Cc1cccc(C)c1Nc1c(-c2ccccn2)nc2ccccn12 | 61* | 100* | 14 | 77* | 97* | 39 | 58* | 41*
CCC(C)N(CC(=O)Nc1cccc(C)c1C)C(=O)CCl (centres undefined) | 69* | 64* | 4 | 100* | -2 | 14 | 99* | 52*
CCc1cc(-c2[nH]ncc2-c2ccc3c(c2)OCO3)c(O)cc1O | -12 | -2 | -10 | 78* | -7 | 56 | 73* | 38*
CCOC(=O)N1CCN(S(=O)(=O)N2CCCC(C(=O)NC(C)c3ccccc3)C2)CC1 (centres undefined) | -7 | / | 1 | 17 | 6 | -9 | / | /
CCCC(=O)NC(c1ccc(C(C)C)cc1)c1ccc2cccnc2c1O (centres undefined) | 57* | / | / | 80* | 84* | 99* | 88* | 21
O=C(Nc1ccsc1C(=O)O)c1ccccc1Cl | -6 | / | -11 | -7 | 1 | -2 | / | /
O=C(Cc1ccccc1)c1c[nH]c(C(=O)NC2CCCC2)c1 | -3 | 2 | -2 | -7 | -9 | -1 | / | /
COC(C(=O)Nc1ccnn1C1CCN(Cc2ccc(CO)o2)CC1)c1ccccc1 (centres undefined) | -13 | / | -4 | 0 | 15 | -5 | / | /
Cn1c(=O)c2c(SCC(=O)Nc3ccccc3F)nc(-c3ccccc3F)nc2n(C)c1=O | 2 | / | 14 | 71* | 17 | 37 | 40 | 61*
O=C(O)c1ccc(CNCc2cccc(OCc3ccc(F)cc3)c2)cc1 | -8 | / | -4 | 20 | 2 | -6 | / | /
COc1cccc(N2CCN(Cc3cccnc3)CC2)c1 | 2 | 41 | -4 | 46 | -7 | -5 | / | /
Brc1cc(Br)c2ncnc(N3CCCCC3)c2c1 | 2 | 7 | 13 | 89* | 11 | 84* | 64* | 28
CC(=O)NC(c1ccco1)c1ccc2cccnc2c1O (centres undefined) | 45 | 98* | 90* | 72* | 40 | -1 | 54* | 28
COCCn1c(C)cc(C2=NNC(=Nc3ccc(Cl)cc3Cl)SC2)c1C | 1 | 4 | 0 | 29 | 9 | -2 | / | /
CCCCNc1c(-c2ccc(-c3ccc(OC)cc3)c(OC)c2)nc2ccccn12 | / | / | / | 1 | / | / | / | /
Cc1cn(-c2cc(C(=O)Nc3ccc(C)c(NC(=O)N4CCNC4=O)c3)cc(C(F)(F)F)c2)cn1 | -20 | / | 0 | 20 | 4 | -12 | / | /
CCN(C(=O)Cn1c(=O)oc2ccccc21)c1cccc(C)c1 | -2 | / | -6 | 13 | 4 | -6 | / | /
